The source of these data is article PMC9089800 (RSC Advances, 2018).

One data set concerns MCF7. As to the kind of experiment: MTT growth inhibition / cytotoxicity assay, MCF7. The data set is classed as cell-based, human.
Another data set deals with MDA-MB-231. As to the kind of experiment: MTT growth inhibition / cytotoxicity assay, MDA-MB-231. The data set is classed as cell-based, human.
The subject of a further data set is caspase 9. As to the kind of experiment: Western blot for apoptotic pathway. The class given is cell-based, human. To be noted: MCF7, 24 h; 30 μM of 9, 20 μM of 10. In short, it runs like this: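 MCF7 cells exposed 24 h to DMSO vehicle or test compound. Lysed 20 min on ice in Tris pH 7.4/EDTA/NaCl/NaF/orthovanadate/0.5% Triton X-100, then cleared at 16000 × g at 4 °C. Protein quantified by Bradford; samples boiled in Laemmli buffer. SDS-PAGE, PVDF transfer, 3% milk/TBST block. Anti-caspase 9 overnight at 4 °C; HRP secondary; chemiluminescent detection.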

In another data set the test system is MCF10A. Put plainly: cells. To be noted: 48 h; for IC50: Homo sapiens, MCF-10A, read-out: IC50 in μM MCF10A. The data set is classed as cell-based.
Data set [1] relates to MCF7 cells. Put plainly: DNA fragmentation assay. To be noted: MCF7, 24 h; 30 μM of 9, 20 μM of 10. The class given is cell-based, human.
The test system of data set [2] is MCF7 cells. As to the kind of experiment: Cell cycle analysis by FACS. The data set is classed as cell-based, human. To be noted: MCF7, 24 h; 30 μM of 9, 20 μM of 10. In short, it runs like this:
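Cells seeded a day before; treated 24 h with test compound or DMSO vehicle (final DMSO <0.02%). Cells trypsinised, pelleted at 4 °C, fixed overnight at 4 °C in chilled 95% ethanol, and PBS-washed. Stained with propidium iodide plus RNase in PBS/2 mM MgCl2 for 20 min at 37 °C, then acquired by flow cytometry. Three repeats; mean sub-G1 population plotted.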

For data set [3], the system named is MCF7 cells. As to the kind of experiment: Immunostaining. The data set is classed as cell-based, human. To be noted: IC50 concentration, 12 hours. The procedure, abridged: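 Cells grown overnight as a monolayer on coverslips, then exposed to test compound for 12 h. Fixed in 3.7% formaldehyde for 20 min at room temperature in the dark. Permeabilised with 0.5% Tween-20 for 30 min, then blocked with 3% BSA. Stained 1 h with anti-α-tubulin, then 1 h with Alexa Fluor 594 secondary. DNA counterstained with Hoechst; mounted in DABCO/glycerol.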

Setting [4] is: Homo sapiens, MCF7, 48 h, read-out: IC50 in μM MCF7, MTT, 48 h, 0–100 μM.
Setting [5] is: read-out: IC50 in μM MCF7, MTT, 48 h, 0–100 μM.

Each structure is given as a SMILES string. Where two headings read alike, the source gives them in different places. A value given as a limit tells only on which side of the number the result lay.

As for `C=C1[C@@H]2[C@H]3OC(=O)C(=C)[C@@H]3CCC(=C)[C@@H]2C[C@@H]1O` [Compound 2, Zaluzanin C], the IC50 with MCF7 (setting [4]) was greater than 100 µM. Further, the “IC50 in μM MCF7” value in the data set on MCF7 (MTT, 48 h, 0–100 μM) is “inactive”. For the same compound, in the data set on MDA-MB-231 (48 h, 0–100 μM), the “IC50 in μM MDA-MB-231” value was “inactive”.
In the case of `C=C1[C@@H]2[C@H]3OC(=O)[C@@H](CN[C@H](C)c4cccc5ccccc45)[C@@H]3CCC(=C)[C@@H]2C[C@@H]1OC(C)=O` [Compound 9, (3R,3aS,6aR,8S,9aR,9bS)-6,9-Dimethylene-3-((((R)-1-(naphthalen-1-yl)ethyl)amino)methyl)-2-oxododecahydroazuleno[4,5-b]furan-8-yl acetate], the “apoptotic pathway (caspase 9 immunoblot)” value in the data set with caspase 9 was “cleavage of caspase 9”. In addition, the concentration for half-maximal inhibition (IC50) is less than 50 µM with MCF7 (setting [4]), 30 ± 0.7 µM in the data set with MCF7 (setting [5]) and 42 ± 4.1 µM in the data set on MCF10A. Further, the “cytotoxic effect on normal breast epithelial MCF10A cells (in words)” value with MCF10A (MTT) is on record as “potent cytotoxic effect”. Further, the “fragmentation of genomic DNA (ladder on agarose gel)” value in the data set on MCF7 cells [1] is “substantial fragmented DNA ladder”. Besides, the “apoptotic (sub-G1) population” value in the data set on MCF7 cells [2] is reported as “significantly increased the apoptotic populations”. In the data set with MCF7 cells [3], the “DNA fragmentation by Hoechst staining, tubulin morphology” value is listed as “fragmented DNA”.
Take `C=C1[C@@H]2[C@H]3OC(=O)[C@@H](CN4CCC(O)CC4)[C@@H]3CCC(=C)[C@@H]2C[C@@H]1O` [Compound 14, (3R,3aS,6aR,8S,9aR,9bS)-8-Hydroxy-3-((4-hydroxypiperidin-1-yl)methyl)-6,9-di-methylenedecahydroazuleno[4,5-b]furan-2(3H)-one]: the 50% inhibitory concentration (IC50) was less than 50 µM with MCF7 (setting [4]); 40 ± 2.16 µM in the data set with MCF7 (setting [5]); greater than 50 µM in the data set with MCF10A; 25 ± 2.3 µM with MDA-MB-231 (read-out: IC50 in μM MDA-MB-231, 48 h, 0–100 μM). In addition, the “apoptotic (sub-G1) population” value with MCF7 cells [2] is on record as “induced apoptosis to a lesser extent”.
